Source: ChEMBL document CHEMBL4020827, “Targeting Multiple Effector Pathways in Pancreatic Ductal Adenocarcinoma with a G-Quadruplex-Binding Small Molecule” (J Med Chem, 2018)

Assays:
[1] = system: PANC-1; test: Effect on IQSEC1 gene expression in human PANC1 cells at 400 nM after 24 hrs by RNA sequence analysis relative to control; format: functional
Outline: (§1)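 PANC-1 (0.35 x 10^6) or MIA PaCa-2 (1.5 x 10^6) cells seeded overnight in 60 mm plates, then exposed to 400 nM compound for 6 or 24 h; untreated cells as controls. Cells were mycoplasma-free and STR-certified. Differential expression by RNA-seq, called at FDR < 0.1.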

[2] = system: MIA PaCa-2; test: Effect on PFKL gene expression in human MIAPaCa2 cells at 400 nM after 6 hrs by RNA sequence analysis relative to control; format: functional
[3] = system: MIA PaCa-2; test: Effect on AKT1 gene expression in human MIAPaCa2 cells at 400 nM after 6 hrs by RNA sequence analysis relative to control; format: functional; outline: as §1
[4] = system: PANC-1; test: Effect on IQSEC1 gene expression in human PANC1 cells at 400 nM after 6 hrs by RNA sequence analysis relative to control; format: functional
[5] = system: PANC-1; test: Effect on ARF6 gene expression in human PANC1 cells at 400 nM after 6 hrs by RNA sequence analysis relative to control; format: functional; outline: as §1
[6] = system: PANC-1; test: Effect on TEAD3 gene expression in human PANC1 cells at 400 nM after 24 hrs by RNA sequence analysis relative to control; format: functional
Outline: (§2)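 RNA-seq: cells seeded overnight in 60 mm plates (PANC-1 0.35 x 10^6, MIA PaCa-2 1.5 x 10^6 cells/well), then exposed to 400 nM compound for 6 or 24 h against untreated controls. Cell lines mycoplasma-free by RNA-capture ELISA and STR-profiled. Differentially expressed genes called at FDR < 0.1.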

[7] = system: PANC-1; test: Effect on PFKFB4 gene expression in human PANC1 cells at 400 nM after 24 hrs by RNA sequence analysis relative to control; format: functional
[8] = system: PANC-1; test: Effect on RPTOR gene expression in human PANC1 cells at 400 nM after 6 hrs by RNA sequence analysis relative to control; format: functional; outline: as §2
[9] = system: MIA PaCa-2; test: Effect on AKT1S1 gene expression in human MIAPaCa2 cells at 400 nM after 24 hrs by RNA sequence analysis relative to control; format: functional; outline: as §1
[10] = system: PANC-1; test: Effect on SMO gene expression in human PANC1 cells at 400 nM after 6 hrs by RNA sequence analysis relative to control; format: functional; outline: as §2
[11] = Binding affinity to 5'-FAM/3'-TAMRA labeled KRAS32 promoter G-quadruplex DNA (unknown origin) assessed as change in melting temperature at 1 uM by FRET assay
Outline: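 FRET melting of FAM/TAMRA dual-labelled promoter G4 oligonucleotides, 400 nM, annealed at 95 °C for 10 min in 60 mM potassium cacodylate (pH 7.4) then cooled to RT. Ligand at 1 μM in solution with 50 mM K+. Fluorescence (ex 450–495, em 515–545 nm) read every 0.5 °C over 30–100 °C with a 30 sec hold per step. ΔTm from curve fitting; triplicate measurements.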

[12] = system: PANC-1; test: Effect on IGF2 gene expression in human PANC1 cells at 400 nM after 24 hrs by RNA sequence analysis relative to control; format: functional; outline: as §1
[13] = system: MIA PaCa-2; test: Effect on TEAD2 gene expression in human MIAPaCa2 cells at 400 nM after 24 hrs by RNA sequence analysis relative to control; format: functional; outline: as §2
[14] = system: MIA PaCa-2; test: Effect on SHC2 gene expression in human MIAPaCa2 cells at 400 nM after 6 hrs by RNA sequence analysis relative to control; format: functional; outline: as §2
[15] = system: MIA PaCa-2; test: Effect on GLI4 gene expression in human MIAPaCa2 cells at 400 nM after 24 hrs by RNA sequence analysis relative to control; format: functional; outline: as §1
[16] = system: PANC-1; test: Effect on SHANK2 gene expression in human PANC1 cells at 400 nM after 24 hrs by RNA sequence analysis relative to control; format: functional; outline: as §2
[17] = system: MCF7; test: Growth inhibition of human MCF7 cells after 96 hrs by SRB assay; format: functional, cell-based; conditions: MCF7, 96 h
[18] = system: PANC-1; test: Effect on PFKFB4 gene expression in human PANC1 cells at 400 nM after 6 hrs by RNA sequence analysis relative to control; format: functional
[19] = system: PANC-1; test: Effect on PLXNA1 gene expression in human PANC1 cells at 400 nM after 24 hrs by RNA sequence analysis relative to control; format: functional
[20] = system: PANC-1; test: Growth inhibition of human PANC1 cells after 96 hrs by SRB assay; format: functional, cell-based; conditions: PANC-1, 96 h
[21] = system: MIA PaCa-2; test: Effect on PRKCZ gene expression in human MIAPaCa2 cells at 400 nM after 24 hrs by RNA sequence analysis relative to control; format: functional
[22] = system: MIA PaCa-2; test: Effect on FASN gene expression in human MIAPaCa2 cells at 400 nM after 24 hrs by RNA sequence analysis relative to control; format: functional; outline: as §1
[23] = system: PANC-1; test: Effect on ARF6 gene expression in human PANC1 cells at 400 nM after 24 hrs by RNA sequence analysis relative to control; format: functional; outline: as §1
[24] = system: MIA PaCa-2; test: Effect on PIK3R2 gene expression in human MIAPaCa2 cells at 400 nM after 24 hrs by RNA sequence analysis relative to control; format: functional
[25] = system: MIA PaCa-2; test: Effect on SMO gene expression in human MIAPaCa2 cells at 400 nM after 6 hrs by RNA sequence analysis relative to control; format: functional; outline: as §2
[26] = system: PANC-1; test: Effect on MAPK11 gene expression in human PANC1 cells at 400 nM after 24 hrs by RNA sequence analysis relative to control; format: functional
[27] = system: MIA PaCa-2; test: Effect on ROBO3 gene expression in human MIAPaCa2 cells at 400 nM after 24 hrs by RNA sequence analysis relative to control; format: functional; outline: as §2
[28] = system: MIA PaCa-2; test: Effect on IQSEC1 gene expression in human MIAPaCa2 cells at 400 nM after 6 hrs by RNA sequence analysis relative to control; format: functional; outline: as §1
[29] = system: PANC-1; test: Effect on PCK2 gene expression in human PANC1 cells at 400 nM after 24 hrs by RNA sequence analysis relative to control; format: functional
[30] = system: PANC-1; test: Effect on mLST8 gene expression in human PANC1 cells at 400 nM after 24 hrs by RNA sequence analysis relative to control; format: functional; outline: as §2
[31] = system: MIA PaCa-2; test: Effect on GLI1 gene expression in human MIAPaCa2 cells at 400 nM after 24 hrs by RNA sequence analysis relative to control; format: functional; outline: as §1
[32] = system: MIA PaCa-2; test: Effect on PLXNA1 gene expression in human MIAPaCa2 cells at 400 nM after 24 hrs by RNA sequence analysis relative to control; format: functional
[33] = system: PANC-1; test: Effect on TEAD3 gene expression in human PANC1 cells at 400 nM after 6 hrs by RNA sequence analysis relative to control; format: functional; outline: as §2
[34] = system: CAPAN-1; test: Growth inhibition of human Capan1 cells after 96 hrs by SRB assay; format: functional, cell-based; conditions: CAPAN-1, 96 h
Outline: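 Cell lines kept at 37 °C, 5% CO2 in medium with 10% FBS and 2 mM L-glutamine. Compound dissolved in water, filter-sterilised, 10 mM stock diluted into media. Growth read by 96 h sulforhodamine B assay, absorbance at 540 nm. IC50 taken from mean absorbance per concentration as % of untreated wells, >3 individual determinations with standard deviations.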

SMILES: O=C1c2ccc3c4c(c(NCCN5CCCC5)cc(c24)C(=O)N1CCCN1CCOCC1)C(=O)N(CCCN1CCOCC1)C3=O
- log2FC [1]: -0.5
- log2FC [2]: 0
- log2FC [3]: -0.2
- log2FC [4]: -0.86
- log2FC [5]: -0.74
- log2FC [6]: 0.07
- log2FC [7]: -0.74
- log2FC [8]: -0.8
- log2FC [9]: -1.09
- log2FC [10]: -0.92
- ΔTm [11]: 9.6 °C
- log2FC [12]: -1.53
- log2FC [13]: -0.91
- log2FC [14]: -0.83
- log2FC [15]: -1.85
- log2FC [16]: -0.44
- IC50 [17]: 159 nM
- log2FC [18]: -0.57
- log2FC [19]: -1.5
- IC50 [20]: 18 nM
- log2FC [21]: -2.01
- log2FC [22]: -0.54
- log2FC [23]: -0.69
- log2FC [24]: -1.14
- log2FC [25]: -0.34
- log2FC [26]: -1.6
- log2FC [27]: -0.53
- log2FC [28]: -1.11
- log2FC [29]: -0.56
- log2FC [30]: -1.72
- log2FC [31]: -0.64
- log2FC [32]: -1.56
- log2FC [33]: -0.59
- IC50 [34]: 16 nM
